Measured values reported in ChEMBL document CHEMBL1149663, “Design, synthesis and biological evaluation of 1,4-benzodiazepine-2,5-dione-based HDAC inhibitors” (Bioorg Med Chem Lett, 2007).
Calls of active or inactive are those of the source. No cut-off for these calls is given here.

Experiments:
[1] = (§1) Antiproliferative activity against H661 cells after 48 hrs by XTT assay; type: functional, cell-based; conditions: Homo sapiens, NCI-H661, 48 h
How it was run: (§2)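 Non-small cell lung cancer H661 cells were treated for 48 h, and proliferation was read by XTT assay as % of untreated control. Each analogue was run in three to four independent experiments, each in triplicate. IC50 was taken from the proliferation curves as the concentration giving 50% inhibition of proliferation.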

[2] = Antiproliferative activity against H661 cells at 5 uM after 48 hrs by XTT assay; type: functional, Homo sapiens, NCI-H661; how it was run: as §2
[3] = system: NCI-H661; assay: as §1; type: functional, cell-based; conditions: Homo sapiens; how it was run: as §2

SMILES | IC50 [1] [µM] | Activity [2] [%] | Activity [3]
O=C(CCCCCN1C(=O)c2ccccc2N(Cc2cccc3ccccc23)C(=O)[C@@H]1Cc1ccccc1)NO | 16 | – | –
CC(/C=C/C(=O)NO)=C\[C@@H](C)C(=O)c1ccc(N(C)C)cc1 [TRICHOSTATIN] | 0.085 | – | –
Cc1cc(C)cc(CN2C(=O)[C@H](Cc3ccccc3)N(C/C=C/CCC(=O)NO)C(=O)c3ccccc32)c1 | 17 | – | –
Cc1cc(C)cc(CN2C(=O)[C@H](Cc3ccccc3)N(CCCCCC(=O)NO)C(=O)c3ccccc32)c1 | 8 | 80 | –
O=C(CC/C=C/CN1C(=O)c2ccccc2N(Cc2ccccc2)C(=O)[C@@H]1Cc1ccccc1)NO | 8 | 80 | –
O=C(CCCCCN1C(=O)c2ccccc2N(Cc2ccccc2)C(=O)[C@@H]1Cc1ccccc1)NO | 6 | 40 | –
CN1C(=O)[C@H](Cc2ccccc2)N(CCCCCC(=O)NO)C(=O)c2ccccc21 | – | – | inactive
